Results taken from ChEMBL document CHEMBL1275477, “Discovery and characterization of QPT-1, the progenitor of a new class of bacterial topoisomerase inhibitors” (Antimicrob Agents Chemother, 2008).
In brackets after ≈: the same amount, converted by molar mass.

Tests used:
Type in all cases: functional
Staphylococcus aureus [1] = experiment: Antibacterial activity against Staphylococcus aureus RN4220 by broth microdilution method
Summary of the method: (§1)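 Broth microdilution MIC following National Committee for Clinical Laboratory Standards methods. Plasmid-borne GyrB in transformed S. aureus strains was overexpressed by adding 100 ng/ml doxycycline.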

Staphylococcus aureus [2] = experiment: Antimicrobial activity against Staphylococcus aureus 286607-R1 by broth microdilution method; summary of the method: as §1
Staphylococcus aureus [3] = experiment: Antimicrobial activity against Staphylococcus aureus RN4220 expressing gyrB D437N mutant gene by broth microdilution method; summary of the method: as §1
Staphylococcus aureus [4] = experiment: Antimicrobial activity against Staphylococcus aureus 286607-R1 harboring wild type gyrB by broth microdilution method; summary of the method: as §1
Moraxella catarrhalis = experiment: Antibacterial activity against Moraxella catarrhalis UC3067 by broth microdilution method; summary of the method: as §1
Staphylococcus aureus [5] = experiment: Antibacterial activity against methicillin-susceptible Staphylococcus aureus UC9218 by broth microdilution method; summary of the method: as §1
Haemophilus influenzae = experiment: Antibacterial activity against Haemophilus influenzae UC30063 by broth microdilution method; summary of the method: as §1
Klebsiella pneumoniae = experiment: Antibacterial activity against Klebsiella pneumoniae UC12081 by broth microdilution method; summary of the method: as §1
Staphylococcus aureus [6] = experiment: Antibacterial activity against ciprofloxacin-resistant Staphylococcus aureus by broth microdilution method; summary of the method: as §1
Streptococcus pneumoniae [7] = experiment: Antibacterial activity against Streptococcus pneumoniae UC15142 by broth microdilution method; summary of the method: as §1
Staphylococcus aureus [8] = experiment: Antibacterial activity against methicillin-resistant Staphylococcus aureus UC9213 by broth microdilution method; summary of the method: as §1
Staphylococcus aureus [9] = experiment: Antibacterial activity against Staphylococcus aureus UC9218 by broth microdilution method in presence of 50% serum; summary of the method: as §1
Pseudomonas aeruginosa = experiment: Antibacterial activity against Pseudomonas aeruginosa UC6676 by broth microdilution method; summary of the method: as §1
Staphylococcus aureus [10] = experiment: Antibacterial activity against Staphylococcus aureus UC9218 by broth microdilution method in presence of 25% serum; summary of the method: as §1
Streptococcus pneumoniae [11] = experiment: Antibacterial activity against Streptococcus pneumoniae by broth microdilution method; summary of the method: as §1
Enterococcus faecium = experiment: Antibacterial activity against Enterococcus faecium UC12712 by broth microdilution method; summary of the method: as §1
Staphylococcus aureus [12] = experiment: Antibacterial activity against methicillin and ciprofloxacin-resistant Staphylococcus aureus UC12673 by broth microdilution method; summary of the method: as §1
Streptococcus pneumoniae [13] = experiment: Antibacterial activity against Streptococcus pneumoniae UC9912 by broth microdilution method; summary of the method: as §1
Streptococcus pyogenes = experiment: Antibacterial activity against Streptococcus pyogenes UC152 by broth microdilution method; summary of the method: as §1
[14] = test system: Staphylococcus epidermidis; experiment: Antibacterial activity against methicillin and ciprofloxacin-resistant Staphylococcus epidermidis UC12084 by broth microdilution method; summary of the method: as §1
Staphylococcus aureus [15] = experiment: Antibacterial activity against methicillin-resistant Staphylococcus aureus by broth microdilution method; summary of the method: as §1
Enterococcus faecalis = experiment: Antibacterial activity against Enterococcus faecalis UC9217 by broth microdilution method; summary of the method: as §1
Staphylococcus aureus [16] = experiment: Antibacterial activity against methicillin-susceptible Staphylococcus aureus by broth microdilution method; summary of the method: as §1
Streptococcus pneumoniae [17] = experiment: Antibacterial activity against ciprofloxacin-resistant Streptococcus pneumoniae by broth microdilution method; summary of the method: as §1
Escherichia coli = experiment: Antibacterial activity against Escherichia coli UC6674 by broth microdilution method; summary of the method: as §1

SMILES: CN[C@@H]1[C@H](O[C@H]2[C@H](O[C@H]3[C@H](O)[C@@H](O)[C@H](N=C(N)N)[C@@H](O)[C@@H]3N=C(N)N)O[C@@H](C)[C@]2(O)C=O)O[C@@H](CO)[C@H](O)[C@H]1O [STREPTOMYCIN]
- MIC (Staphylococcus aureus [1]): 4 µg/mL (≈ 6.88 µM)
- MIC (Staphylococcus aureus [2]): 4 µg/mL (≈ 6.88 µM)
- MIC (Staphylococcus aureus [3]): 4 µg/mL (≈ 6.88 µM)
- MIC (Staphylococcus aureus [4]): 4 µg/mL (≈ 6.88 µM)

SMILES: CC1(C)S[C@@H]2[C@H](NC(=O)[C@H](N)c3ccccc3)C(=O)N2[C@H]1C(=O)O [AMPICILLIN]
- MIC (Staphylococcus aureus [1]): 2 µg/mL (≈ 5.72 µM)
- MIC (Staphylococcus aureus [2]): 4 µg/mL (≈ 11.4 µM)
- MIC (Staphylococcus aureus [3]): 2 µg/mL (≈ 5.72 µM)
- MIC (Staphylococcus aureus [4]): 2 µg/mL (≈ 5.72 µM)

SMILES: NC[C@H]1O[C@H](O[C@H]2[C@H](O)[C@@H](O[C@H]3O[C@H](CO)[C@@H](O)[C@H](N)[C@H]3O)[C@H](N)C[C@@H]2N)[C@H](O)[C@@H](O)[C@@H]1O [KANAMYCIN]
- MIC (Staphylococcus aureus [1]): 2 µg/mL (≈ 4.13 µM)
- MIC (Staphylococcus aureus [2]): 4 µg/mL (≈ 8.26 µM)
- MIC (Staphylococcus aureus [3]): 2 µg/mL (≈ 4.13 µM)
- MIC (Staphylococcus aureus [4]): 2 µg/mL (≈ 4.13 µM)

SMILES: CO[C@H]1/C=C/O[C@@]2(C)Oc3c(C)c(O)c4c(O)c(c(/C=N/N5CCN(C)CC5)c(O)c4c3C2=O)NC(=O)/C(C)=C\C=C\[C@H](C)[C@H](O)[C@@H](C)[C@@H](O)[C@@H](C)[C@H](OC(C)=O)[C@@H]1C [RIFAMPIN]
- MIC (Staphylococcus aureus [1]): < 0.625 µg/mL
- MIC (Staphylococcus aureus [2]): < 0.625 µg/mL

SMILES: CN[C@@H]1[C@H](O)[C@H](NC)[C@H]2O[C@@]3(O)C(=O)C[C@@H](C)O[C@H]3O[C@@H]2[C@H]1O [SPECTINOMYCIN]
- MIC (Staphylococcus aureus [1]): 64 µg/mL (≈ 193 µM)
- MIC (Staphylococcus aureus [2]): 64 µg/mL (≈ 193 µM)
- MIC (Staphylococcus aureus [3]): 64 µg/mL (≈ 193 µM)
- MIC (Staphylococcus aureus [4]): 64 µg/mL (≈ 193 µM)

SMILES: NC[C@@H]1O[C@H](O[C@H]2[C@@H](O)[C@H](O[C@@H]3[C@@H](O)[C@H](N)C[C@H](N)[C@H]3O[C@H]3O[C@H](CN)[C@@H](O)[C@H](O)[C@H]3N)O[C@@H]2CO)[C@H](N)[C@@H](O)[C@@H]1O [FRAMYCETIN]
- MIC (Staphylococcus aureus [1]): 2 µg/mL (≈ 3.25 µM)
- MIC (Staphylococcus aureus [2]): 4 µg/mL (≈ 6.51 µM)
- MIC (Staphylococcus aureus [3]): 2 µg/mL (≈ 3.25 µM)
- MIC (Staphylococcus aureus [4]): 2 µg/mL (≈ 3.25 µM)

SMILES: CCn1cc(C(=O)O)c(=O)c2ccc(C)nc21 [NALIDIXIC ACID]
- MIC (Staphylococcus aureus [1]): 32 µg/mL (≈ 138 µM)
- MIC (Staphylococcus aureus [2]): 64 µg/mL (≈ 276 µM)
- MIC (Staphylococcus aureus [3]): 32 µg/mL (≈ 138 µM)
- MIC (Staphylococcus aureus [4]): 32 µg/mL (≈ 138 µM)

SMILES: C[C@@H]1CN2c3ccc([N+](=O)[O-])cc3CC3(C(=O)NC(=O)NC3=O)[C@H]2[C@H](C)O1
- MIC (Moraxella catarrhalis): 1 µg/mL (≈ 2.67 µM)
- MIC (Staphylococcus aureus [5]): 0.25 µg/mL (≈ 0.668 µM)
- MIC (Haemophilus influenzae): 0.125 µg/mL (≈ 0.334 µM)
- MIC (Klebsiella pneumoniae): > 64 µg/mL
- MIC50 (Staphylococcus aureus [6]): 0.5 µg/mL (≈ 1.34 µM)
- MIC90 (Staphylococcus aureus [6]): 0.5 µg/mL (≈ 1.34 µM)
- MIC (Streptococcus pneumoniae [7]): 2 µg/mL (≈ 5.34 µM)
- MIC (Staphylococcus aureus [8]): 0.5 µg/mL (≈ 1.34 µM)
- MIC (Staphylococcus aureus [9]): 1 µg/mL
- MIC (Pseudomonas aeruginosa): > 64 µg/mL
- MIC (Staphylococcus aureus [10]): 0.5 µg/mL
- MIC50 (Streptococcus pneumoniae [11]): 2 µg/mL (≈ 5.34 µM)
- MIC90 (Streptococcus pneumoniae [11]): 4 µg/mL (≈ 10.7 µM)
- MIC (Enterococcus faecium): 4 µg/mL (≈ 10.7 µM)
- MIC (Staphylococcus aureus [12]): 0.5 µg/mL (≈ 1.34 µM)
- MIC (Streptococcus pneumoniae [13]): 2 µg/mL (≈ 5.34 µM)
- MIC (Streptococcus pyogenes): 1 µg/mL (≈ 2.67 µM)
- MIC [14]: 0.5 µg/mL (≈ 1.34 µM)
- MIC50 (Staphylococcus aureus [15]): 0.5 µg/mL (≈ 1.34 µM)
- MIC90 (Staphylococcus aureus [15]): 0.5 µg/mL (≈ 1.34 µM)
- MIC (Enterococcus faecalis): 2 µg/mL (≈ 5.34 µM)
- MIC50 (Staphylococcus aureus [16]): 0.5 µg/mL (≈ 1.34 µM)
- MIC90 (Staphylococcus aureus [16]): 0.5 µg/mL (≈ 1.34 µM)
- MIC50 (Streptococcus pneumoniae [17]): 2 µg/mL (≈ 5.34 µM)
- MIC90 (Streptococcus pneumoniae [17]): 4 µg/mL (≈ 10.7 µM)
- MIC (Escherichia coli): 2 µg/mL (≈ 5.34 µM)
